# Tested on: Fibroblast
# Assay: Multiplex assay against human fibroblast
# Assay type: toxicity, cell-based
# In short: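 Imaging took place on a CQ1 microscope at 37°C and 5% CO2 once compound had been added to live cells stained at seeding with Hoechst33342, BioTracker Green Microtubule Cytoskeleton Dye, MitoTracker Red and Annexin V Alexa Fluor 680. CellPathfinder machine-learning gating classed cells as Hoechst high-intensity objects or normal cells, classed normal cells as having healthy, pyknosed or fragmented nuclei, and classed pyknosed cells as mitotic or apoptotic. Tubulin, mitochondrial-mass and membrane-permeability phenotypes are per cents of the healthy-nucleus cells.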
# [1] = 12 h, 1 µM, compound concentration 1 uM, replicate 1
# [2] = 12 h, 1 µM, compound concentration 1 uM, replicate 2
# [3] = 12 h, 10 µM, compound concentration 10 uM, replicate 1
# [4] = 12 h, 10 µM, compound concentration 10 uM, replicate 2
# [5] = 24 h, 1 µM, compound concentration 1 uM, replicate 1
# [6] = 24 h, 1 µM, compound concentration 1 uM, replicate 2
# [7] = 24 h, 10 µM, compound concentration 10 uM, replicate 1
# [8] = 24 h, 10 µM, compound concentration 10 uM, replicate 2
# [9] = 48 h, 1 µM, compound concentration 1 uM, replicate 1
# [10] = 48 h, 1 µM, compound concentration 1 uM, replicate 2
# [11] = 48 h, 10 µM, compound concentration 10 uM, replicate 1
# [12] = 48 h, 10 µM, compound concentration 10 uM, replicate 2
compound,measurement,setting,value
COc1c(C)cc(NC(=O)c2nn(Cc3ccc(F)cc3)c3c2CN(C(=O)c2ccc[nH]2)C[C@]3(C)C(N)=O)cc1C,Population Apoptotic (%),[1],42%
same,Population Fragmented Nuclei (%),[1],21%
same,Population Healthy Nuclei (%),[1],58%
same,Population Hoechst High Intensity Objects (%),[1],2%
same,Population Membrane Permeable-Phenotype (%),[1],1%
same,Population Mitochondria Different-Phenotype (%),[1],18%
same,Population Mitotic Cells (%),[1],57%
same,Population Normal (%),[1],97%
same,Population Pyknosed Nuclei (%),[1],20%
same,Population Tubulin-Different-Phenotype (%),[1],64%
same,Total Cell Count,[1],95
same,Population Apoptotic (%),[2],46%
same,Population Fragmented Nuclei (%),[2],16%
same,Population Healthy Nuclei (%),[2],51%
same,Population Hoechst High Intensity Objects (%),[2],3%
same,Population Membrane Permeable-Phenotype (%),[2],6%
same,Population Mitochondria Different-Phenotype (%),[2],11%
same,Population Mitotic Cells (%),[2],53%
same,Population Normal (%),[2],96%
same,Population Pyknosed Nuclei (%),[2],31%
same,Population Tubulin-Different-Phenotype (%),[2],72%
same,Total Cell Count,[2],86
same,Population Apoptotic (%),[3],47%
same,Population Fragmented Nuclei (%),[3],12%
same,Population Healthy Nuclei (%),[3],58%
same,Population Hoechst High Intensity Objects (%),[3],1%
same,Population Membrane Permeable-Phenotype (%),[3],0%
same,Population Mitochondria Different-Phenotype (%),[3],25%
same,Population Mitotic Cells (%),[3],52%
same,Population Normal (%),[3],98%
same,Population Pyknosed Nuclei (%),[3],29%
same,Population Tubulin-Different-Phenotype (%),[3],90%
same,Total Cell Count,[3],166
same,Population Apoptotic (%),[4],52%
same,Population Fragmented Nuclei (%),[4],29%
same,Population Healthy Nuclei (%),[4],38%
same,Population Hoechst High Intensity Objects (%),[4],2%
same,Population Membrane Permeable-Phenotype (%),[4],6%
same,Population Mitochondria Different-Phenotype (%),[4],30%
same,Population Mitotic Cells (%),[4],47%
same,Population Normal (%),[4],97%
same,Population Pyknosed Nuclei (%),[4],32%
same,Total Cell Count,[4],115
same,Population Apoptotic (%),[5],66%
same,Population Fragmented Nuclei (%),[5],25%
same,Population Healthy Nuclei (%),[5],61%
same,Population Hoechst High Intensity Objects (%),[5],3%
same,Population Membrane Permeable-Phenotype (%),[5],1%
same,Population Mitochondria Different-Phenotype (%),[5],17%
same,Population Mitotic Cells (%),[5],33%
same,Population Normal (%),[5],96%
same,Population Pyknosed Nuclei (%),[5],12%
same,Population Tubulin-Different-Phenotype (%),[5],45%
same,Total Cell Count,[5],96
same,Population Apoptotic (%),[6],48%
same,Population Fragmented Nuclei (%),[6],31%
same,Population Healthy Nuclei (%),[6],38%
same,Population Hoechst High Intensity Objects (%),[6],6%
same,Population Membrane Permeable-Phenotype (%),[6],8%
same,Population Mitotic Cells (%),[6],51%
same,Population Normal (%),[6],93%
same,Population Pyknosed Nuclei (%),[6],30%
same,Population Tubulin-Different-Phenotype (%),[6],67%
same,Total Cell Count,[6],95
same,Population Apoptotic (%),[7],65%
same,Population Fragmented Nuclei (%),[7],14%
same,Population Healthy Nuclei (%),[7],64%
same,Population Hoechst High Intensity Objects (%),[7],3%
same,Population Membrane Permeable-Phenotype (%),[7],0%
same,Population Mitochondria Different-Phenotype (%),[7],47%
same,Population Mitotic Cells (%),[7],34%
same,Population Normal (%),[7],96%
same,Population Pyknosed Nuclei (%),[7],20%
same,Population Tubulin-Different-Phenotype (%),[7],90%
same,Total Cell Count,[7],159
same,Population Apoptotic (%),[8],43%
same,Population Fragmented Nuclei (%),[8],30%
same,Population Healthy Nuclei (%),[8],47%
same,Population Hoechst High Intensity Objects (%),[8],4%
same,Population Membrane Permeable-Phenotype (%),[8],8%
same,Population Mitochondria Different-Phenotype (%),[8],26%
same,Population Mitotic Cells (%),[8],56%
same,Population Normal (%),[8],95%
same,Population Pyknosed Nuclei (%),[8],21%
same,Population Tubulin-Different-Phenotype (%),[8],82%
same,Total Cell Count,[8],110
same,Population Apoptotic (%),[9],87%
same,Population Fragmented Nuclei (%),[9],29%
same,Population Healthy Nuclei (%),[9],61%
same,Population Hoechst High Intensity Objects (%),[9],7%
same,Population Membrane Permeable-Phenotype (%),[9],0%
same,Population Mitochondria Different-Phenotype (%),[9],10%
same,Population Mitotic Cells (%),[9],12%
same,Population Normal (%),[9],92%
same,Population Pyknosed Nuclei (%),[9],8%
same,Population Tubulin-Different-Phenotype (%),[9],45%
same,Total Cell Count,[9],99
same,Population Apoptotic (%),[10],70%
same,Population Fragmented Nuclei (%),[10],34%
same,Population Healthy Nuclei (%),[10],45%
same,Population Hoechst High Intensity Objects (%),[10],5%
same,Population Membrane Permeable-Phenotype (%),[10],10%
same,Population Mitotic Cells (%),[10],29%
same,Population Normal (%),[10],94%
same,Population Pyknosed Nuclei (%),[10],19%
same,Population Tubulin-Different-Phenotype (%),[10],69%
same,Total Cell Count,[10],91
same,Population Apoptotic (%),[11],60%
same,Population Fragmented Nuclei (%),[11],22%
same,Population Healthy Nuclei (%),[11],60%
same,Population Hoechst High Intensity Objects (%),[11],4%
same,Population Membrane Permeable-Phenotype (%),[11],0%
same,Population Mitochondria Different-Phenotype (%),[11],54%
same,Population Mitotic Cells (%),[11],39%
same,Population Normal (%),[11],95%
same,Population Pyknosed Nuclei (%),[11],17%
same,Population Tubulin-Different-Phenotype (%),[11],92%
same,Total Cell Count,[11],166
same,Population Apoptotic (%),[12],77%
same,Population Fragmented Nuclei (%),[12],41%
same,Population Healthy Nuclei (%),[12],51%
same,Population Hoechst High Intensity Objects (%),[12],2%
same,Population Membrane Permeable-Phenotype (%),[12],3%
same,Population Mitochondria Different-Phenotype (%),[12],16%
same,Population Mitotic Cells (%),[12],22%
same,Population Normal (%),[12],97%
same,Population Pyknosed Nuclei (%),[12],7%
same,Population Tubulin-Different-Phenotype (%),[12],75%
same,Total Cell Count,[12],122
CN(C)CCCc1cc(C(=O)Nc2ccc(-c3ccncc3)cc2)ccc1O.Cl.Cl,Population Apoptotic (%),[1],31%
same,Population Fragmented Nuclei (%),[1],15%
same,Population Healthy Nuclei (%),[1],65%
same,Population Hoechst High Intensity Objects (%),[1],4%
same,Population Membrane Permeable-Phenotype (%),[1],0%
same,Population Mitochondria Different-Phenotype (%),[1],7%
same,Population Mitotic Cells (%),[1],68%
same,Population Normal (%),[1],95%
same,Population Pyknosed Nuclei (%),[1],18%
same,Population Tubulin-Different-Phenotype (%),[1],22%
same,Total Cell Count,[1],122
same,Population Apoptotic (%),[2],44%
same,Population Fragmented Nuclei (%),[2],22%
same,Population Healthy Nuclei (%),[2],52%
same,Population Hoechst High Intensity Objects (%),[2],2%
same,Population Membrane Permeable-Phenotype (%),[2],4%
same,Population Mitochondria Different-Phenotype (%),[2],4%
same,Population Mitotic Cells (%),[2],55%
same,Population Normal (%),[2],97%
same,Population Pyknosed Nuclei (%),[2],24%
same,Population Tubulin-Different-Phenotype (%),[2],40%
same,Total Cell Count,[2],120
same,Population Apoptotic (%),[3],68%
same,Population Fragmented Nuclei (%),[3],33%
same,Population Healthy Nuclei (%),[3],58%
same,Population Hoechst High Intensity Objects (%),[3],7%
same,Population Membrane Permeable-Phenotype (%),[3],0%
same,Population Mitochondria Different-Phenotype (%),[3],15%
same,Population Mitotic Cells (%),[3],31%
same,Population Normal (%),[3],92%
same,Population Pyknosed Nuclei (%),[3],7%
same,Population Tubulin-Different-Phenotype (%),[3],43%
same,Total Cell Count,[3],305
same,Population Apoptotic (%),[4],48%
same,Population Fragmented Nuclei (%),[4],31%
same,Population Healthy Nuclei (%),[4],51%
same,Population Hoechst High Intensity Objects (%),[4],4%
same,Population Membrane Permeable-Phenotype (%),[4],4%
same,Population Mitochondria Different-Phenotype (%),[4],6%
same,Population Mitotic Cells (%),[4],51%
same,Population Normal (%),[4],95%
same,Population Pyknosed Nuclei (%),[4],17%
same,Population Tubulin-Different-Phenotype (%),[4],45%
same,Total Cell Count,[4],236
same,Population Apoptotic (%),[5],30%
same,Population Fragmented Nuclei (%),[5],16%
same,Population Healthy Nuclei (%),[5],66%
same,Population Hoechst High Intensity Objects (%),[5],1%
same,Population Membrane Permeable-Phenotype (%),[5],2%
same,Population Mitochondria Different-Phenotype (%),[5],3%
same,Population Mitotic Cells (%),[5],70%
same,Population Normal (%),[5],98%
same,Population Pyknosed Nuclei (%),[5],17%
same,Population Tubulin-Different-Phenotype (%),[5],25%
same,Total Cell Count,[5],119
same,Population Apoptotic (%),[6],37%
same,Population Fragmented Nuclei (%),[6],22%
same,Population Healthy Nuclei (%),[6],50%
same,Population Hoechst High Intensity Objects (%),[6],4%
same,Population Membrane Permeable-Phenotype (%),[6],1%
same,Population Mitochondria Different-Phenotype (%),[6],7%
same,Population Mitotic Cells (%),[6],62%
same,Population Normal (%),[6],95%
same,Population Pyknosed Nuclei (%),[6],27%
same,Population Tubulin-Different-Phenotype (%),[6],45%
same,Total Cell Count,[6],111
same,Population Apoptotic (%),[7],47%
same,Population Fragmented Nuclei (%),[7],30%
same,Population Healthy Nuclei (%),[7],63%
same,Population Hoechst High Intensity Objects (%),[7],6%
same,Population Membrane Permeable-Phenotype (%),[7],0%
same,Population Mitochondria Different-Phenotype (%),[7],11%
same,Population Mitotic Cells (%),[7],52%
same,Population Normal (%),[7],93%
same,Population Pyknosed Nuclei (%),[7],5%
same,Population Tubulin-Different-Phenotype (%),[7],40%
same,Total Cell Count,[7],339
same,Population Apoptotic (%),[8],42%
same,Population Fragmented Nuclei (%),[8],31%
same,Population Healthy Nuclei (%),[8],53%
same,Population Hoechst High Intensity Objects (%),[8],4%
same,Population Membrane Permeable-Phenotype (%),[8],5%
same,Population Mitochondria Different-Phenotype (%),[8],5%
same,Population Mitotic Cells (%),[8],57%
same,Population Normal (%),[8],95%
same,Population Pyknosed Nuclei (%),[8],14%
same,Population Tubulin-Different-Phenotype (%),[8],42%
same,Total Cell Count,[8],242
same,Population Apoptotic (%),[9],62%
same,Population Fragmented Nuclei (%),[9],28%
same,Population Healthy Nuclei (%),[9],59%
same,Population Hoechst High Intensity Objects (%),[9],0%
same,Population Membrane Permeable-Phenotype (%),[9],0%
same,Population Mitochondria Different-Phenotype (%),[9],1%
same,Population Mitotic Cells (%),[9],37%
same,Population Normal (%),[9],99%
same,Population Pyknosed Nuclei (%),[9],12%
same,Population Tubulin-Different-Phenotype (%),[9],29%
same,Total Cell Count,[9],126
same,Population Apoptotic (%),[10],50%
same,Population Fragmented Nuclei (%),[10],23%
same,Population Healthy Nuclei (%),[10],54%
same,Population Hoechst High Intensity Objects (%),[10],8%
same,Population Membrane Permeable-Phenotype (%),[10],1%
same,Population Mitochondria Different-Phenotype (%),[10],5%
same,Population Mitotic Cells (%),[10],50%
same,Population Normal (%),[10],91%
same,Population Pyknosed Nuclei (%),[10],21%
same,Population Tubulin-Different-Phenotype (%),[10],46%
same,Total Cell Count,[10],111
same,Population Apoptotic (%),[11],56%
same,Population Fragmented Nuclei (%),[11],28%
same,Population Healthy Nuclei (%),[11],60%
same,Population Hoechst High Intensity Objects (%),[11],11%
same,Population Membrane Permeable-Phenotype (%),[11],0%
same,Population Mitochondria Different-Phenotype (%),[11],8%
same,Population Mitotic Cells (%),[11],43%
same,Population Normal (%),[11],88%
same,Population Pyknosed Nuclei (%),[11],11%
same,Population Tubulin-Different-Phenotype (%),[11],48%
same,Total Cell Count,[11],321
same,Population Apoptotic (%),[12],51%
same,Population Fragmented Nuclei (%),[12],35%
same,Population Healthy Nuclei (%),[12],53%
same,Population Hoechst High Intensity Objects (%),[12],2%
same,Population Membrane Permeable-Phenotype (%),[12],3%
same,Population Mitochondria Different-Phenotype (%),[12],2%
same,Population Mitotic Cells (%),[12],48%
same,Population Normal (%),[12],97%
same,Population Pyknosed Nuclei (%),[12],10%
same,Population Tubulin-Different-Phenotype (%),[12],39%
same,Total Cell Count,[12],261
